In ChEMBL document CHEMBL1817667, “Synthesis and antimicrobial properties of some new thiazolyl coumarin derivatives” (2011):
Converted amounts (≈) assume the structure as drawn.

Experiments:
Type in all cases: functional
Staphylococcus aureus = test: Antibacterial activity against Staphylococcus aureus ATCC 25923 after 24 hrs by MTT assay; details: ATCC 25923, 24 h
In short: (§1)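 Broth microdilution. Inocula were grown in Mueller-Hinton broth from subcultures on nutrient agar (37 °C, 48 h) and set to McFarland 0.5. Compounds in DMSO were diluted with water, then two-fold serially from 3.91 to 250 µg/mL. Gentamicin and tetracycline served as positive controls and DMSO as negative. Plates ran 37 °C for 24 h, then MTT (0.2 mg/mL) for 30 min. MIC was the lowest concentration preventing the yellow-to-purple change.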

Streptococcus pyogenes = test: Antibacterial activity against Streptococcus pyogenes ATCC 19615 after 24 hrs by MTT assay; details: ATCC 19615, 24 h; in short: as §1
Haemophilus influenzae = test: Antibacterial activity against Haemophilus influenzae ATCC 10211 after 24 hrs by MTT assay; in short: as §1
Candida albicans = test: Antifungal activity against Candida albicans ATCC 10231 after 24 hrs by MTT assay; details: ATCC 10231, 24 h; in short: as §1
[1] = system: Mycobacterium tuberculosis; test: Antibacterial activity against Mycobacterium tuberculosis H37Rv ATCC 27294 after 5 days by MTT assay; details: H37Rv ATCC 27294, 120 h
In short: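 Inoculum from log-phase culture in Middlebrook 7H9 with ADC, set to McFarland no. 1 (approximately 3×10^7 CFU/mL), then diluted 1:20 in 7H9-OADC. Compounds in DMSO/water, two-fold series 3.91–250 μg/mL, tested in triplicate. Isoniazid positive control, drug-free growth wells. Incubated 37 °C, 8% CO₂. MTT–Tween 80 added to a control well; once purple, added to all wells. MIC read next day.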

Compound | MIC (Staphylococcus aureus) | MIC (Streptococcus pyogenes) | MIC (Haemophilus influenzae; ATCC 10211, 24 h) | MIC (Candida albicans) | MIC [1] | MIC (Haemophilus influenzae)
CN(C)[C@@H]1C(O)=C(C(N)=O)C(=O)[C@@]2(O)C(O)=C3C(=O)c4c(O)cccc4[C@@](C)(O)[C@H]3C[C@@H]12 [TETRACYCLINE] | 70 µM (≈ 31.1 µg/mL) | 14 µM (≈ 6.22 µg/mL) | 35 µM (≈ 15.6 µg/mL) |  |  | 
O=c1oc2ccccc2cc1-c1csc(N/N=C\c2cc(Br)ccc2O)n1 | 35 µM (≈ 15.5 µg/mL) | 17 µM (≈ 7.52 µg/mL) | 17 µM (≈ 7.52 µg/mL) | 35 µM (≈ 15.5 µg/mL) | 17 µM (≈ 7.52 µg/mL) | 
C/C(=N/Nc1nc(-c2cc3ccccc3oc2=O)cs1)c1cc2ccc(O)cc2oc1=O | 17 µM (≈ 7.57 µg/mL) | 72 µM (≈ 32.1 µg/mL) | 35 µM (≈ 15.6 µg/mL) | 140 µM (≈ 62.4 µg/mL) | 17 µM (≈ 7.57 µg/mL) | 
NNC(=O)c1ccncc1 [ISONIAZID] |  |  |  |  | 1.3 µM (≈ 0.178 µg/mL) | 
OC(Cn1cncn1)(Cn1cncn1)c1ccc(F)cc1F [FLUCONAZOLE] |  |  |  | 10 µM (≈ 3.06 µg/mL) |  | 
O=c1oc2ccccc2cc1-c1csc(NN=C(c2ccccc2)c2ccccc2)n1 | 295 µM (≈ 125 µg/mL) | 295 µM (≈ 125 µg/mL) | 147 µM (≈ 62.3 µg/mL) | 147 µM (≈ 62.3 µg/mL) | 147 µM (≈ 62.3 µg/mL) | 
O=c1oc2ccccc2cc1-c1csc(N/N=C\c2cccc3ccccc23)n1 | 157 µM (≈ 62.4 µg/mL) | 314 µM (≈ 125 µg/mL) | 314 µM (≈ 125 µg/mL) | 157 µM (≈ 62.4 µg/mL) | 157 µM (≈ 62.4 µg/mL) | 
C/C(=N\Nc1nc(-c2cc3ccccc3oc2=O)cs1)c1ccc(O)cc1 | 165 µM (≈ 62.3 µg/mL) | 165 µM (≈ 62.3 µg/mL) | 331 µM (≈ 125 µg/mL) | 331 µM (≈ 125 µg/mL) | > 663 µM | 
O=c1oc2ccccc2cc1-c1csc(N/N=C\c2ccc(O)cc2O)n1 | 82 µM (≈ 31.1 µg/mL) | 329 µM (≈ 125 µg/mL) | 329 µM (≈ 125 µg/mL) | 165 µM (≈ 62.6 µg/mL) | 329 µM (≈ 125 µg/mL) | 
O=c1oc2ccccc2cc1-c1csc(N/N=C\c2cccc(O)c2)n1 | 172 µM (≈ 62.5 µg/mL) | 344 µM (≈ 125 µg/mL) | 172 µM (≈ 62.5 µg/mL) | 172 µM (≈ 62.5 µg/mL) | 172 µM (≈ 62.5 µg/mL) | 
O=c1oc2ccccc2cc1-c1csc(N/N=C\c2c(O)ccc3ccccc23)n1 | 75 µM (≈ 31 µg/mL) | 75 µM (≈ 31 µg/mL) | 151 µM (≈ 62.4 µg/mL) | 151 µM (≈ 62.4 µg/mL) | 75 µM (≈ 31 µg/mL) | 
O=c1oc2ccccc2cc1-c1csc(N/N=C\c2ccc(O)cc2)n1 | 344 µM (≈ 125 µg/mL) | 172 µM (≈ 62.5 µg/mL) | 344 µM (≈ 125 µg/mL) | 172 µM (≈ 62.5 µg/mL) | 344 µM (≈ 125 µg/mL) | 
COc1cccc(/C=N\Nc2nc(-c3cc4ccccc4oc3=O)cs2)c1O | 159 µM (≈ 62.6 µg/mL) | 159 µM (≈ 62.6 µg/mL) | 79 µM (≈ 31.1 µg/mL) | 79 µM (≈ 31.1 µg/mL) | 79 µM (≈ 31.1 µg/mL) | 
GENTAMICIN |  |  |  |  |  | 13 µM
O=c1oc2ccccc2cc1-c1csc(N/N=C\c2ccccc2O)n1 | 172 µM (≈ 62.5 µg/mL) | 344 µM (≈ 125 µg/mL) | 43 µM (≈ 15.6 µg/mL) | 86 µM (≈ 31.3 µg/mL) | 43 µM (≈ 15.6 µg/mL) | 
C/C(=N/Nc1nc(-c2cc3ccccc3oc2=O)cs1)c1cc2cc(Br)ccc2oc1=O | 62 µM (≈ 31.5 µg/mL) | 62 µM (≈ 31.5 µg/mL) | 15 µM (≈ 7.63 µg/mL) | 31 µM (≈ 15.8 µg/mL) | 15 µM (≈ 7.63 µg/mL) | 
